{"source": "ChEMBL document CHEMBL3864163", "about": "“I. Discovery of a novel series of CXCR3 antagonists. Multiparametric optimization of N,N-disubstituted benzylamines” (Bioorg Med Chem Lett, 2016)", "key": {"[1]": {"molecular_target": "T1, C-X-C chemokine receptor type 3 (Homo sapiens, UniProt P49682)", "T1 sequence (P49682 whole entry)": "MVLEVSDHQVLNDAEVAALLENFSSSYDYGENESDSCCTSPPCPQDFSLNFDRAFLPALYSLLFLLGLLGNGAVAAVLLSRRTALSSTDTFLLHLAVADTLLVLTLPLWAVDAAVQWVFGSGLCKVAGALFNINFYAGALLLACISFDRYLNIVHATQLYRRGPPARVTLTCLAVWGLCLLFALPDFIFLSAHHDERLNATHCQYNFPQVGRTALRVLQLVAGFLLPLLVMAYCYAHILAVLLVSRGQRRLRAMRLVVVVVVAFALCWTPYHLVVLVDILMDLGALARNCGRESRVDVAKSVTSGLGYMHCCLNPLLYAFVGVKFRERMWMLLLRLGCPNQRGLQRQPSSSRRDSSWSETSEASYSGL", "test": "Displacement of [125I]-CXCL10 from human recombinant CXCR3 transfected in Flp-In-CHO cell membranes after 60 mins by gamma counting method"}, "[2]": {"test": "Metabolic stability in human liver microsomes assessed as parent compound remaining in presence of NADPH by LC-MS/MS method", "assay_type": "ADME", "summary_of_the_method": "(§1)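 Compound incubated with liver microsomes (human or mouse) plus NADPH at 37 °C. Loss of parent was followed by LC-MS-MS and reported as percent. Stability bands: low <40%, medium 40–60%, high >60%.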"}, "[3]": {"test": "Metabolic stability in mouse liver microsomes assessed as parent compound remaining in presence of NADPH by LC-MS/MS method", "assay_type": "ADME", "summary_of_the_method": "as §1"}, "[4]": {"test": "Apparent permeability across human Caco2 cells after 2 hrs by LC-MS method", "assay_type": "ADME, cell-based", "details": "Caco-2", "summary_of_the_method": "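Caco-2 monolayers checked for integrity, then dosed alongside high- and low-permeability controls. Apical and basal samples taken at 2 h. Four transport conditions: A-B at pH 6.5/7.4 (0% or 0.5% BSA apical, 5% BSA basal), and A-B and B-A at pH 7.4/7.4 (0.5% BSA both sides). Compound quantified by LC/MS. Rapid transport defined as Papp >20 nm/s.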"}, "[5]": {"molecular_target": "T2, Muscarinic acetylcholine receptor M2 (Homo sapiens) (UniProt P08172)", "T2 sequence (whole entry)": "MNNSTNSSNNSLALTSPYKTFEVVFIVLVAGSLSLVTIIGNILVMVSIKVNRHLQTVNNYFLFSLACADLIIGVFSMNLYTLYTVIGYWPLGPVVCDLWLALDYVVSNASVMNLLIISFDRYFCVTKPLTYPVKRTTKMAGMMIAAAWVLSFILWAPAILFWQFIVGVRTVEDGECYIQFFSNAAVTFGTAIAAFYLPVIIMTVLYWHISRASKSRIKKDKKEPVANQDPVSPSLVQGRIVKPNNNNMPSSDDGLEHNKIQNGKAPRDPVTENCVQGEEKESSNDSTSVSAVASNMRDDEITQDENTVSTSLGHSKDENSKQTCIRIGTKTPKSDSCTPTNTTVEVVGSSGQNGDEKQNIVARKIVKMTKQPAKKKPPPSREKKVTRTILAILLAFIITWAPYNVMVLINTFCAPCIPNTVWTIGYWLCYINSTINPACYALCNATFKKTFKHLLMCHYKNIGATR", "test": "Displacement of [3H]AF-DX384 from recombinant human muscarinic M2 receptor expressed in CHO cells at 10 uM after 60 mins by scintillation counting method relative to control", "assay_type": "cell-based"}, "[6]": {"molecular_target": "Mu-type opioid receptor (Homo sapiens) (UniProt P35372)", "sequence (P35372 whole entry)": "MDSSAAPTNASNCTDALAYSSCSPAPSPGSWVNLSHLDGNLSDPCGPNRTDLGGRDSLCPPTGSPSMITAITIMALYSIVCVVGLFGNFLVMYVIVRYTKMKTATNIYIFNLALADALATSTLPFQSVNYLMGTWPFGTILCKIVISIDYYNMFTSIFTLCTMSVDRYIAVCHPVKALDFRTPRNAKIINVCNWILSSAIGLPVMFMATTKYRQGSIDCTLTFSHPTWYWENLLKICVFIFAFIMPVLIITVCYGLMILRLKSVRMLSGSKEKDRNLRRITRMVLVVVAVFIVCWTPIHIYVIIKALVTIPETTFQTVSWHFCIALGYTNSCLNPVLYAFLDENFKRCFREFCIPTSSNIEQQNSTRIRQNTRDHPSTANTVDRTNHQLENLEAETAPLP", "test": "Displacement of [3H]DAMGO from recombinant human mu opioid receptor expressed in HEK293 cells at 10 uM after 60 mins by scintillation counting method relative to control", "assay_type": "cell-based"}, "[7]": {"molecular_target": "T3, Alpha-1A adrenergic receptor (Homo sapiens) (UniProt P35348)", "T3 sequence (whole entry)": "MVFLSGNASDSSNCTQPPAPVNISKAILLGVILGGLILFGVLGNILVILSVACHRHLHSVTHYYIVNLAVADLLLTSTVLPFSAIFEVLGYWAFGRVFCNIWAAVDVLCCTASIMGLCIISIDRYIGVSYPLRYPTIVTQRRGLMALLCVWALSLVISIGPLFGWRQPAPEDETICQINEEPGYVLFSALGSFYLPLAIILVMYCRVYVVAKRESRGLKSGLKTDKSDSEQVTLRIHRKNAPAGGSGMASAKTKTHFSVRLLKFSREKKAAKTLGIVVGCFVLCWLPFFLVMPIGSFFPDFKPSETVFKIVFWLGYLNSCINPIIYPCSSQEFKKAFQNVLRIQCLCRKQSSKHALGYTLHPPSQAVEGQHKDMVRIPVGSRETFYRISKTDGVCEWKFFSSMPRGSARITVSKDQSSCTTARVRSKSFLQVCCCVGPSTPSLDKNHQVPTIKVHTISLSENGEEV", "test": "Displacement of [3H]prazosin from recombinant human alpha 1A adrenergic receptor expressed in CHO cells at 10 uM after 60 mins by scintillation counting method relative to control", "assay_type": "cell-based"}, "[8]": {"molecular_target": "T1, C-X-C chemokine receptor type 3", "test": "Antagonist activity at human Galphai4qi4-coupled CXCR3A expressed in engineered CHO cells assessed as inhibition of IP-10-induced calcium mobilization by FLIPR assay", "assay_type": "functional, cell-based"}, "[9]": {"molecular_target": "T4, Alpha-2A adrenergic receptor (Homo sapiens) (UniProt P08913)", "T4 sequence (whole entry)": "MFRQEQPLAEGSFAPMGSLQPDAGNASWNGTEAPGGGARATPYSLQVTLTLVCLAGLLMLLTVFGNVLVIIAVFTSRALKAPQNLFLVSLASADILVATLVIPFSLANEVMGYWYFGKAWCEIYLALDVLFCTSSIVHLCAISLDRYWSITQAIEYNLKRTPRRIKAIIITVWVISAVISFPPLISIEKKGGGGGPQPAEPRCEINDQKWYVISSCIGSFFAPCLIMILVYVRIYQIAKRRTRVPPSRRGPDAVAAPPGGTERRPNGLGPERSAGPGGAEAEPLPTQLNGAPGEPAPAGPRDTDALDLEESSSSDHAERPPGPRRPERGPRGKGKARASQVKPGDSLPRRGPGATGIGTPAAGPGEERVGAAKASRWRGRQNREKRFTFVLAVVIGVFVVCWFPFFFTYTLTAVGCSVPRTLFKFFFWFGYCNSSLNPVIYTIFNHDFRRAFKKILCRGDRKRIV", "test": "Displacement of [3H]RX 821002 from recombinant human alpha 2A adrenergic receptor expressed in CHO cells at 10 uM after 60 mins by scintillation counting method relative to control", "assay_type": "cell-based"}, "[10]": {"molecular_target": "Histamine H1 receptor (Homo sapiens) (UniProt P35367)", "sequence (P35367 whole entry)": "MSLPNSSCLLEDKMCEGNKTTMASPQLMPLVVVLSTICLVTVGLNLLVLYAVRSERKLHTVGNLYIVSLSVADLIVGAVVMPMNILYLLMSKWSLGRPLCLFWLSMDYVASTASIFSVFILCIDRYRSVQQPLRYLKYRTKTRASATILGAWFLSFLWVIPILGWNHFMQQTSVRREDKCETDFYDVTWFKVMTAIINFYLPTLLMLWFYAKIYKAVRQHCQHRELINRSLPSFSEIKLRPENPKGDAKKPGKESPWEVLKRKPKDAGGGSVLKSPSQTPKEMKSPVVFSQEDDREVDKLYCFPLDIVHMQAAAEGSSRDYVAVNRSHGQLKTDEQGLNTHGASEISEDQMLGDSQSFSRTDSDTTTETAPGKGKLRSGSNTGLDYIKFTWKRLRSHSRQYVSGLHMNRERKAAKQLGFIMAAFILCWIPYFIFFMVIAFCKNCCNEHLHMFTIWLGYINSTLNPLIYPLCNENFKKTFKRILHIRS", "test": "Displacement of [3H]pyrilamine from recombinant human histamine H1 receptor expressed in HEK293 cells at 10 uM after 60 mins by scintillation counting method relative to control", "assay_type": "cell-based"}, "[11]": {"test": "Absolute oral bioavailability in Balb/c mouse at 10 mg/kg", "assay_type": "ADME, organism-based", "details": "in vivo", "summary_of_the_method": "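Male Balb/c mice dosed once orally at 10 mg/kg and once intravenously at 3 mg/kg. Either 4 animals per route were profiled individually, or sparse sampling used 24 mice with 3 per time point for mean profiles. Absolute oral bioavailability was derived from the two routes.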"}, "[12]": {"test": "Intrinsic clearance in human hepatocytes assessed per 10^6 cells at 5 uM", "assay_type": "ADME, cell-based, Hepatocyte"}, "[13]": {"molecular_target": "T5, Muscarinic acetylcholine receptor M1 (Homo sapiens) (UniProt P11229)", "T5 sequence (whole entry)": "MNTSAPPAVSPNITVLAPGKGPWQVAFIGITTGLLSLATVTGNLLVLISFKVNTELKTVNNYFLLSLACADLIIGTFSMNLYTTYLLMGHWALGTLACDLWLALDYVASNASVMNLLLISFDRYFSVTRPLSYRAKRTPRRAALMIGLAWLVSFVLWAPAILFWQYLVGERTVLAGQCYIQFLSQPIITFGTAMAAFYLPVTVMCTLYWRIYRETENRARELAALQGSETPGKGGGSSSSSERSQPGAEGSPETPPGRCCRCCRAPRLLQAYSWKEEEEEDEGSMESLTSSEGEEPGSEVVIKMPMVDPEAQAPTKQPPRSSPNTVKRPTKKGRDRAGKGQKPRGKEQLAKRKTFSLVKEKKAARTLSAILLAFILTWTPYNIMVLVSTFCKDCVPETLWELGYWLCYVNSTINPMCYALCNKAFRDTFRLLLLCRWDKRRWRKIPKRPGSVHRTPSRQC", "test": "Displacement of [3H]pirenzepine from recombinant human muscarinic M1 receptor expressed in CHO cells at 10 uM after 60 mins by scintillation counting method relative to control", "assay_type": "cell-based"}, "[14]": {"test": "Chemical stability of the compound in 1:1 acetonitrile-water at pH 6.5 after 48 hrs by LC-MS method", "assay_type": "physicochemical", "details": "buffer, pH 6.5, 48 h"}}, "note": "pIC50: −log10 of the molar value.", "data": [{"smiles": "COc1cc(CN(C)C(C)c2ccc3c(c2)CCO3)ccc1OCCN1C(=O)CCC1=O", "note": "(stereo unspecified)", "values": [{"measurement": "pIC50", "setting": "[1]", "value": 6.39}, {"measurement": "Stability", "setting": "[2]", "value": 53, "unit": "%"}, {"measurement": "Stability", "setting": "[3]", "value": 52, "unit": "%"}, {"measurement": "Papp at 2 h", "setting": "[4]", "value": 5.62, "unit": "×10⁻⁶ cm/s"}, {"measurement": "inhibition", "setting": "[5]", "value": "> 65", "unit": "%"}, {"measurement": "inhibition", "setting": "[6]", "value": "> 65", "unit": "%"}, {"measurement": "inhibition", "setting": "[7]", "value": "> 65", "unit": "%"}, {"measurement": "pIC50", "setting": "[8]", "value": 7.13}, {"measurement": "inhibition", "setting": "[9]", "value": "> 65", "unit": "%"}, {"measurement": "inhibition", "setting": "[10]", "value": "> 65", "unit": "%"}]}, {"smiles": "Cc1cc(CN(C[C@H]2CC[C@H](C(=O)O)CC2)[C@H]2CCc3cc(Cl)ccc32)ccc1OCCN1C(=O)CCC1=O", "values": [{"measurement": "Stability", "setting": "[2]", "value": 78, "unit": "%"}, {"measurement": "Stability", "setting": "[3]", "value": 91, "unit": "%"}, {"measurement": "Papp at 2 h", "setting": "[4]", "value": 8.12, "unit": "×10⁻⁶ cm/s"}, {"measurement": "bioavailability", "setting": "[11]", "value": 69, "unit": "%"}, {"measurement": "CLH", "setting": "[12]", "value": 0.09, "unit": "mL/h"}, {"measurement": "inhibition", "setting": "[5]", "value": 92, "unit": "%"}, {"measurement": "inhibition", "setting": "[6]", "value": 87, "unit": "%"}, {"measurement": "inhibition", "setting": "[13]", "value": 82, "unit": "%"}]}, {"smiles": "COc1cc(CN(C[C@H]2CC[C@H](C(=O)O)CC2)[C@H]2CCc3cc(Cl)ccc32)ccc1OCCN1C(=O)CCC1=O", "values": [{"measurement": "Stability", "setting": "[2]", "value": 70, "unit": "%"}, {"measurement": "Stability", "setting": "[3]", "value": 79, "unit": "%"}, {"measurement": "Papp at 2 h", "setting": "[4]", "value": 7.52, "unit": "×10⁻⁶ cm/s"}, {"measurement": "bioavailability", "setting": "[11]", "value": 24, "unit": "%"}, {"measurement": "CLH", "setting": "[12]", "value": 0.112, "unit": "mL/h"}, {"measurement": "inhibition", "setting": "[6]", "value": 43, "unit": "%"}, {"measurement": "inhibition", "setting": "[7]", "value": 25, "unit": "%"}]}, {"smiles": "COc1cc(CN(C[C@H]2CC[C@H](C(=O)O)CC2)C2CCc3cc(Cl)ccc32)ccc1OCCN1C(=O)CCC1=O", "note": "(stereo partly specified)", "values": [{"measurement": "pIC50", "setting": "[1]", "value": 7.62}, {"measurement": "Stability", "setting": "[2]", "value": 66, "unit": "%"}, {"measurement": "Stability", "setting": "[3]", "value": 78, "unit": "%"}, {"measurement": "Papp at 2 h", "setting": "[4]", "value": 8.98, "unit": "×10⁻⁶ cm/s"}, {"measurement": "inhibition", "setting": "[5]", "value": 0, "unit": "%"}, {"measurement": "inhibition", "setting": "[6]", "value": "63 to 64", "unit": "%"}, {"measurement": "inhibition", "setting": "[7]", "value": 52, "unit": "%"}]}, {"smiles": "COc1cc(CN(C[C@H]2CC[C@H](C(=O)O)CC2)C(C)c2ccc3c(c2)CCO3)ccc1OCCN1C(=O)COC1=O", "note": "(stereo partly specified)", "values": [{"measurement": "Stability", "setting": "[2]", "value": 88, "unit": "%"}, {"measurement": "Stability", "setting": "[3]", "value": 93, "unit": "%"}, {"measurement": "Papp at 2 h", "setting": "[4]", "value": 1.16, "unit": "×10⁻⁶ cm/s"}, {"measurement": "Stability", "setting": "[14]", "value": "Unstable"}]}]}
